For 68 compounds, IC50 results are on record in ChEMBL document CHEMBL4304759, “Identifying Novel Anti-Osteoporosis Leads with a Chemotype-Assembly Approach” (J Med Chem, 2019).

SMILES strings stand for the structures.

The experiment has as its system BMDM. Briefly: Anti-osteoporosis activity in C57BL/6 mouse bone marrow macrophages assessed as inhibition of M-CSF/RANKL-induced osteoclast differentiation supplemented with fresh medium containing compounds every 2 days for 5 measured post-last dose by TRAP staining based assay. The format is functional, cell-based. As to conditions: C57BL/6, BMDM, 5 days. An outline of the steps: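 Mouse (C57BL/6, 6-week) BMMs were plated at 6×10³ cells/well with M-CSF 30 ng/mL overnight, then given complete α-MEM with M-CSF and GST-rRANKL 100 ng/mL plus compound at varied concentrations, refreshed every 2 days. At day 5 cells were fixed in 4% paraformaldehyde and TRAcP-stained; TRAcP+ cells with >3 nuclei were counted.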

Turning to `Cc1cc(NC(=O)Cn2cc(-c3cccs3)nn2)no1`, the IC50 was over 30 µM.
As for `COC(=O)c1ccc(-c2cn(CC(=O)Nc3cc(C)on3)nn2)cc1`, the IC50 is over 30 µM.
`CCCN1C(=O)c2ccc(C(=O)Nc3nccs3)cc2C1=O`: the IC50 is 10 µM.
For the compound `O=C(NCc1ccco1)c1cc2ccccc2c(=O)o1`, the IC50 stood at 4.24 µM.
In the case of `CCOC(=O)c1sc(NC(=O)Cn2cc(-c3ccc(OC)cc3)nn2)nc1C` it was 2.33 µM.
In the case of `Cc1cc(NC(=O)Cn2cc(-c3ccc(Cl)cc3)nn2)no1` it was 1.91 µM; in that of `C#Cc1ccc(-c2cn(CC(=O)Nc3nccs3)nn2)cc1`, over 30 µM; in that of `CCCn1c(=O)c(C(=O)Nc2nccs2)c(O)c2ccccc21`, 3.98 µM.
Turning to `Cc1nc(NC(=O)/C=C/c2ccc3c(c2)OCO3)sc1C`, the IC50 amounted to 8.11 µM.
In the case of `O=C(C1=C(O)C(=O)N(CCCn2ccnc2)[C@@H]1c1cccc(O)c1)c1ccc2c(c1)OCCO2` it was 2.7 µM; in that of `O=C(Cn1cc(-c2ccc(Cl)cc2)nn1)Nc1nc2ccccc2s1`, 0.13 µM.
For the compound `COc1ccc(-c2cn(CC(=O)Nc3nc4ccccc4s3)nn2)cc1`, the IC50 is 1.33 µM.
In the case of `Cc1cc(NC(=O)Cn2cc(-c3ccccc3Cl)nn2)no1` it was over 30 µM.
In the case of `Cc1cc(NC(=O)Cn2cc(-c3ccc(C#N)cc3)nn2)no1`, the IC50 was 9.32 µM.
In the case of `CCOC(=O)c1sc(NC(=O)Cn2cc(-c3ccc(Cl)cc3)nn2)nc1C` it was 0.18 µM; in that of `O=C(c1cc2ccccc2s1)N1CCOCC1`, 3.15 µM.
As to `C#Cc1ccc(-c2cn(CC(=O)Nc3cc(C)on3)nn2)cc1`, the IC50 was over 30 µM.
For the compound `N#Cc1ccc(-c2cn(CC(=O)Nc3nccs3)nn2)cc1`, the IC50 was 0.27 µM.
In the case of `O=C(Cn1cc(-c2ccc(F)cc2)nn1)Nc1nc2ccccc2s1` it was over 30 µM.
On to `COc1cccc(-c2cn(-c3ccc(C(F)(F)F)cc3)nc2C(=O)NC2CCCCC2)c1`, for which the IC50 is over 30 µM.
In the case of `O=C(Nc1nc2ccccc2s1)c1cc2ccccc2c(=O)o1`, the IC50 is 5.13 µM.
In the case of `O=C(Cn1cc(-c2cccc(Cl)c2)nn1)Nc1nccs1` it was over 30 µM; in that of `COc1ccc(-c2cn(CC(=O)Nc3nccs3)nn2)cc1`, 0.51 µM.
`COc1cccc(-c2cn(-c3ccc(C(F)(F)F)cc3)nc2C(=O)N2CCc3ccccc3C2)c1`: the IC50 is over 30 µM.
In the case of `CCOC(=O)c1ccccc1SCC(=O)Nc1nccs1` it was 3.98 µM.
In the case of `N#Cc1ccc(C(=O)Nc2nccs2)cc1` it was over 30 µM.
In the case of `CCOC(=O)c1sc(NC(=O)Cn2cc(-c3ccc(C#N)cc3)nn2)nc1C` it was 0.31 µM; in that of `Cc1cc(NC(=O)Cn2cc(-c3ccncc3)nn2)no1`, 0.43 µM; in that of `COc1cccc(OC)c1C(=O)Nc1nc(C)c(C(C)=O)s1`, 2.14 µM.
On to `Cc1csc(NC(=O)Cn2cc(-c3ccc(C(=O)O)cc3)nn2)n1`, for which the IC50 was over 30 µM.
For the compound `Cc1cc(NC(=O)Cn2cc(-c3ccc(F)cc3)nn2)no1`, the 50% inhibitory concentration (IC50) was over 30 µM.
Consider `Cc1cnc(NC(=O)c2ccc3c(c2)OCO3)s1`, for which the IC50 was over 30 µM.
In the case of `Cc1csc(NC(=O)Cn2cc(-c3ccccc3Cl)nn2)n1` it was 1.24 µM; in that of `CCOC(=O)c1sc(NC(=O)Cn2cc(-c3cccs3)nn2)nc1C`, 0.02 µM.
In the case of `O=C(Cn1cc(-c2ccc([N+](=O)[O-])cc2)nn1)Nc1nc2ccccc2s1` it was 3.28 µM; in that of `Cc1ccc(-c2csc(NC(=O)c3ccc(C)o3)n2)cc1`, 4.03 µM.
With `Cc1ccc(-c2csc(NCc3ccc(C)o3)n2)cc1`, the IC50 amounted to 1.19 µM.
With `COc1ccc(-c2cn(CC(=O)Nc3nc(C)cs3)nn2)cc1`, the IC50 turned out to be 3.89 µM.
In the case of `Cc1csc(NC(=O)Cn2cc(-c3ccncc3)nn2)n1` it was 0.1 µM; in that of `Cc1cc(NC(=O)Cn2cc(-c3ccc([N+](=O)[O-])cc3)nn2)no1`, 1.22 µM; in that of `COC(=O)c1ccc(-c2cn(CC(=O)Nc3nc(C)cs3)nn2)cc1`, over 30 µM.
With `Cc1csc(NC(=O)Cn2cc(-c3ccc(F)cc3)nn2)n1`, the IC50 came to 0.25 µM.
In the case of `CCOC(=O)c1sc(NC(=O)Cn2cc(-c3ccc(F)cc3)nn2)nc1C` it was 0.66 µM; in that of `N#Cc1ccc(-c2cn(CC(=O)Nc3nc4ccccc4s3)nn2)cc1`, over 30 µM; in that of `Cc1cc(NC(=O)Cn2cc(-c3cccc(Cl)c3)nn2)no1`, over 30 µM.
In the case of `CCOC(=O)c1sc(NC(=O)Cn2cc(-c3ccncc3)nn2)nc1C` it was 0.12 µM.
`O=C(Cn1cc(-c2ccncc2)nn1)Nc1nc2ccccc2s1`: the IC50 amounted to 0.05 µM.
In the case of `CC(C)Oc1ccccc1C(=O)Nc1nccs1` it was 12.6 µM; in that of `O=C(Cn1cc(-c2ccc(F)cc2)nn1)Nc1nccs1`, 0.19 µM.
Consider `COC(=O)c1ccc(-c2cn(CC(=O)Nc3nc4ccccc4s3)nn2)cc1`, for which the IC50 is over 30 µM.
In the case of `O=C(Cn1cc(-c2ccccc2Cl)nn1)Nc1nccs1` it was 0.06 µM; in that of `COc1cccc(-c2cn(-c3ccc(C(F)(F)F)cc3)nc2C(=O)N2CCN(c3ncccn3)CC2)c1`, over 30 µM; in that of `Nc1cccc(-c2cn(CC(=O)Nc3nccs3)nn2)c1`, 1.27 µM.
Take `Cc1csc(NC(=O)Cn2cc(-c3ccc(Cl)cc3)nn2)n1`: the IC50 amounted to 0.52 µM.
Regarding `Cc1csc(NC(=O)Cn2cc(-c3cccs3)nn2)n1`, the IC50 was 0.04 µM.
`Cc1csc(NC(=O)Cn2cc(-c3cccc(N)c3)nn2)n1`: the IC50 was 0.25 µM.
Turning to `Cc1csc(NC(=O)Cn2cc(-c3ccc([N+](=O)[O-])cc3)nn2)n1`, the IC50 was determined as 0.19 µM.
In the case of `O=C(Cn1cc(-c2cccs2)nn1)Nc1nc2ccccc2s1` it was 21.4 µM; in that of `O=C(Cn1cc(-c2ccc([N+](=O)[O-])cc2)nn1)Nc1nccs1`, 1.04 µM.
Take `CCOc1cc(C(=O)Nc2nccs2)cc(OCC)c1OCC`: the IC50 came out at 6.75 µM.
As to `CCOC(=O)c1sc(NC(=O)Cn2cc(-c3ccc([N+](=O)[O-])cc3)nn2)nc1C`, the IC50 stood at 1.84 µM.
In the case of `COc1cccc(-c2cn(-c3ccc(C(F)(F)F)cc3)nc2C(=O)NCCCN(C)C)c1` it was over 30 µM; in that of `Nc1cccc(-c2cn(CC(=O)Nc3nc4ccccc4s3)nn2)c1`, 1.11 µM; in that of `O=C(Cn1cc(-c2cccs2)nn1)Nc1nccs1`, over 30 µM.
In the case of `O=C(Cn1cc(-c2ccccc2Cl)nn1)Nc1nc2ccccc2s1` it was over 30 µM; in that of `O=C(Cn1cc(-c2ccc(Cl)cc2)nn1)Nc1nccs1`, 1.1 µM; in that of `CCOC(=O)c1sc(NC(=O)Cn2cc(-c3ccccc3Cl)nn2)nc1C`, 0.13 µM.
`COc1ccc(-c2cn(CC(=O)Nc3cc(C)on3)nn2)cc1`: the half-inhibitory concentration (IC50) was over 30 µM.
